BaF3 parental: reduces parental Ba/F3 cell viability, JAK2V617F counter-screen; CellTiter-Glo ATP luminescence; inhibition, % at 5.6 µM; 1.1% of 220,000 active; AID 1486;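 active means inhibition above a per-campaign cutoff, the mean inhibition of all tested compounds plus 3 SD, cut at about 27% in these data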
APP 5UTR inh: APP translation inhibition; 0.82% of 190,000 active; AID 1285; SH-SY5Y APP 5'UTR-luciferase reporter, luminescence; inhibition, % at 2 µM;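 active means inhibition above a set limit, derived from the sample mean plus 3 SD, cut at about 45% in these data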
MT stabilizer: stabilizes microtubules in HeLa cells | 0.83% of 200,000 active | HeLa tubulin immunostaining HCS, 24 h; share of cells brighter than vehicle mean+2SD | % tubulin-high responders, % at 10 µM;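 active means plate Z-score above 3 for both tubulin-high and condensed-nucleus cell shares, with cell loss under 80%, at 10 µM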;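 further: anti alpha tubulin signal scored within the nucleus-defined area of each cell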
b-catenin transl: alters nuclear translocation of beta-catenin in HeLa cells | immunofluorescence imaging | nuclear translocation activity, % at 5 µM | 0.3% of 190,000 active;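 active means nuclear translocation activity above 50% at 5 µM, with a well cell count of 50 or more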;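 further: per-cell ratio of nuclear to cytoplasmic median beta-catenin stain intensity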
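Test system: human HeLa cell line; Doses: 5 µM primary, 0.02–20 µM confirmation; Incubation: 24 h compound exposure, 37°C; Detection: beta-catenin immunofluorescence imaging with DAPI; Read-out: beta-catenin nuclear/cytoplasmic ratio, % activation.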
Ba/F3 V617F tox: lowers viability of Ba/F3 cells expressing EpoR and JAK2V617F; ATP luminescence; inhibition, % at 5.6 µM; 1.1% of 220,000 active; AID 1446;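 active means inhibition above the campaign mean plus 3 SD over all tested compounds, cut at about 24% in these data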;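 further: cytokine-independent growth of Ba/F3 cells driven by EpoR plus mutant JAK2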
L major viab: inhibitors of Leishmania major promastigote growth; Leishmania major promastigotes, resazurin fluorescence viability; inhibition, % at 10 µM; 9% of 200,000 active; AID 1063; in the data active means inhibition above about 50%;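 further: promastigotes grown with compound for 44 hours at 28 °C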
Hits are given with their value; 0 = inactive; - = not tested or not shown. Rows were chosen to be rich in hits. Some 9.6% of all compounds tested hit in one or more screens of this group.

SMILES	BaF3 parental	APP 5UTR inh	MT stabilizer	b-catenin transl	Ba/F3 V617F tox	L major viab
COc1ccc(CCNc2nc(-c3sc(C)nc3C)cs2)cc1OC	0	55	0	-	0	0
CCOC(=O)c1ccc(N2C(=O)c3n[nH]c(C)c3C2c2ccc(OC)c(OC)c2)cc1 (configuration not stated)	0	0	38	0	0	0
COc1ccc([N+](=O)[O-])cc1NC(=O)c1cc(C)c(C)o1	0	0	0	0	0	0
O=Cc1cn(-c2ccccc2)nc1-c1ccncc1	0	0	0	0	0	0
Cc1ccc(C)c(NS(=O)(=O)c2cc(C(=O)NCCC3=CCCCC3)ccc2C)c1	0	0	0	0	0	0
COc1cc(Cl)c(C)cc1NC(=O)c1cc(S(=O)(=O)N(C)C)ccc1N1CCCC1	0	0	0	0	0	0
COc1ccc(-n2c(C)nc3sc4c(c3c2=O)CCC4)cc1	0	0	0	0	0	0
COc1cccc(CN2CCN(C3CCN(c4ccccc4F)CC3)CC2CCO)c1 (configuration not stated)	0	0	-	0	0	95
COc1ccc(CN(CCN(C)C)Cc2ccccc2)c(OC)c1	0	0	0	0	0	100
CCc1ccccc1NC(=O)c1ccc(CN2CCC(Cc3ccccc3)CC2)cc1	0	0	0	0	0	79.6
CCOc1ccc(OCCCC(=O)O)cc1	0	0	0	0	0	0
COc1ccc(-c2ccc(-c3nnn(CC(C)=O)n3)cc2)cc1	0	0	0	-	0	0
NC(=S)N1CCCc2ccccc21	0	-	-	0	0	-
CCSc1nc(N)nc(-c2cccs2)c1C#N	0	-	0	0	0	0
COc1ccc(NS(=O)(=O)c2cc(NC(=O)c3cnccn3)ccc2N2CCCC2)cc1	0	0	0	0	0	93
COc1ccc(/C=C/CN2CCN(CCc3ccccc3)C(CCO)C2)cc1 (configuration not stated)	0	0	0	0	0	90
CCCc1cc(=O)[nH]c(SCC(=O)N(C)CC(=O)Nc2ccccc2CC)n1	0	0	0	0	0	0
CCCCOC(=O)C1=C(C)Nc2nnnn2C1c1ccc(OC)c(OC)c1OC (configuration not stated)	0	0	0	0	0	94
COC(=O)c1ccc(SCC(=O)N2CCC(C)CC2)c([N+](=O)[O-])c1	0	0	0	0	0	64
CCCS(=O)(=O)c1nc(S(=O)(=O)c2ccc(C)cc2)c(NCc2ccc3c(c2)OCO3)s1	0	0	0	0	0	62
COc1ccc(-c2nc(NC(=O)c3ccc(OCC(=O)N4CCOCC4)c(OC)c3)sc2C)cc1	0	0	0	0	0	61.1
COc1ccc(Cc2nnc(N/N=C/c3ccc(C)o3)[nH]c2=O)cc1	0	0	0	0	0	0
COc1ccc(O)c(C(=O)CC(=O)c2ccc(F)cc2)c1	0	0	0	-	0	53
O=C1c2cccc(OCC(=O)N3N=C(c4cccs4)CC3c3ccc(F)cc3)c2CCN1Cc1cccnc1 (configuration not stated)	0	0	0	0	0	85.1
Cc1ccc2c(c1)C(c1ccc(N3CCOCC3)cc1)=NNC(c1cccs1)=N2	0	0	0	0	0	86
SMILES	BaF3 parental	APP 5UTR inh	MT stabilizer	b-catenin transl	Ba/F3 V617F tox	L major viab
CCc1nnc(NC(=O)CCc2ccc(C)o2)s1	0	0	0	-	0	0
Cc1ccc(NC(=O)CSc2nc3ccccc3c(=O)n2CCCN2CCCCC2)cc1C	0	0	0	0	0	100
CCOC(=O)N/N=C/c1c(F)c(F)c(F)c(F)c1F	0	0	0	-	0	65.3
CC(NC(=S)Nc1ccccc1C(F)(F)F)C1CC2CCC1C2 (configuration not stated)	0	0	0	0	0	0
Nc1nc(Nc2ccccc2Cl)cc(=O)[nH]1	0	-	-	0	0	-
Cc1ccc(Cl)cc1N1CCN(C(=O)c2cn(C)c(=O)c3c2c2ccccc2n3C)CC1	0	0	0	139	0	55
CC1CN(CCCCOc2ccc3ccccc3c2)CC(C)O1 (configuration not stated)	0	0	0	0	0	90
CCOc1ccccc1NC(=O)CC1Nc2cc(C)c(C)cc2NC1=O (configuration not stated)	0	0	23	-	0	0
Cc1nc(N2CCN(Cc3ccc(Cl)cc3)CC2)c2oc3ccccc3c2n1	0	-	-	0	0	-
Cc1cccc(C(=O)N/N=C/c2cc(Br)c(Br)o2)c1	0	0	11	-	0	0
COc1ccc(N2CCN(C(CNC(=O)c3ccco3)c3cccnc3)CC2)cc1 (configuration not stated)	0	0	0	0	0	0
COc1cccc(CN2CCN(Cc3cccc4c3OCO4)CC2CCO)c1 (configuration not stated)	0	0	0	0	0	0
Cc1cc(C(=O)COC(=O)Cc2n[nH]c(=O)c3ccccc23)c(C)n1-c1cccc(C(F)(F)F)c1	0	0	0	0	0	0
COc1ccc(NC(=O)N2CCN(c3nc(-c4cccc(OC)c4)cs3)CC2)cc1	0	0	0	0	0	79
CC(C)c1ccccc1OCCNC(=S)NC(=O)c1cccnc1	0	0	0	0	0	0
COc1ccc(CCN=C(C)C2=C(O)C(c3ccccc3)OC2=O)cc1OC (configuration not stated)	0	0	0	0	0	0
Cc1ccc(CC(=O)N(Cc2ccccc2)c2ccccn2)cc1	0	0	0	0	0	0
Cc1ccc(-c2csc(NC(=O)CCCc3cccs3)n2)cc1	0	0	0	0	0	0
O=C(CCl)Nc1nc(-c2ccco2)c(-c2ccco2)s1	0	0	0	0	0	69.0
O=C(N/N=C/c1ccc2cccc(OCc3ccccc3)c2n1)c1ccc(Br)cc1	0	0	0	0	0	75
CC(C)CCN(C(=O)Nc1ccccc1)C(C)c1cccs1 (configuration not stated)	0	0	0	0	0	83
C/C=C/C(=O)Nc1cccc(C2=NOC3(C2)C[C@H](C(N)=O)N(C(=O)c2ccccc2C(=O)c2ccccc2)C3)c1 (some centres not stated)	-	-	-	0	-	-
Cc1ccc(NC(=O)CS(=O)Cc2nc(-c3ccc(C)cc3)oc2C)cc1 (configuration not stated)	0	0	0	0	0	0
Cc1cc(C)n(-c2cc(C(=O)O)cc(C(=O)O)c2)n1	0	0	0	0	0	0
Fc1cccc(CN2CCN(c3nc4nonc4nc3NC3CC3)CC2)c1	0	0	0	0	0	0
COc1ccc(/C=N/Nc2ncnc(Cl)c2N)cc1OC	0	0	0	0	0	0
O=S(=O)(c1ccccc1Cl)N1CCCC1c1nc(-c2ccccc2Cl)no1 (configuration not stated)	0	0	0	-	0	89
CC(C)(C)n1ncc2c(=O)n(CC(=O)NCc3ccc(F)cc3)cnc21	0	0	47.0	0	0	0

Bioassay records: PubChem, several laboratories
